KCNQ1 inh: inhibitors of human KCNQ1 channel, primary screen, cell-based, thallium flux, high-throughput; Potassium voltage-gated channel subfamily KQT member 1 (Homo sapiens), P51787; CHO-K1 KCNQ1, FluxOR thallium flux fluorescence; active compounds read high; B-score at 10 µM; 310,000 compounds, 1.3% hits;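 active = compounds whose thallium flux B-score, printed positive for inhibition, exceeds three library SD while starting fluorescence stays within three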;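 also: channel opened by potassium depolarization with thallium stimulus after 20 min compound exposure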
KCNQ1 act: potentiators or activators of KCNQ1 channel, primary screen, cell-based, thallium flux, high-throughput | AID 2648, 2010 | Potassium voltage-gated channel subfamily KQT member 1 (Homo sapiens), P51787 | 310,000 compounds, 0.35% hits | CHO-K1 KCNQ1, thallium flux FluxOR fluorescence; active compounds read high | B-score at 10 µM;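 active = fluorescence ratio B-score, a plate-corrected score, at least three library SD, with initial intensity B-score within 5 SD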
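assay system = KCNQ1-transfected CHO-K1 cells | medium = assay buffer with matched DMSO | probe or stimulus = depolarizing K+/Tl+ stimulus, K2SO4 and Tl2SO4 each 12.5 mM in 5x stock | dosing = single dose | incubation = dye 90 min, compound 20 min, room temperature | detection = kinetic FluxOR fluorescence, 10 s baseline plus 110 s post-stimulus | evaluation = ratio B score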
KCNK9 inh: KCNK9 potassium channel inhibitors, primary screen, HEK293 cells, thallium flux | Potassium channel subfamily K member 9 (Homo sapiens), Q9NPC2 | 310,000 compounds, 1.2% hits | FluxOR thallium flux fluorescence; active compounds read low | AID 488922, 2010 | B-score at 10 µM;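 active = ratio B-score over 3 SD below the library mean, with starting fluorescence within 5 SD of its mean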;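 also: negative B-score means less thallium flux so channel inhibition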
Kir21 block: inhibitors of mouse Kir2.1 inward-rectifier potassium channel; HEK293-Kir2.1, FluxOR thallium flux fluorescence; active compounds read low; B-score at 10 µM; AID 1672, 2009; Inward rectifier potassium channel 2 (Mus musculus), P35561; 310,000 compounds, 0.85% hits;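 active = fluorescence ratio B-score at or below minus 3 SD of library scores, with starting-brightness B-score within 2 SD, cut at about -4.2 in these data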;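 also: channel flux triggered by added potassium and thallium sulfate stimulus; B-score of peak minus minimum fluorescence over baseline after thallium stimulus; more negative B-score means stronger Kir2.1 block with less thallium influx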
Target sequence (P35561 whole entry, looked up): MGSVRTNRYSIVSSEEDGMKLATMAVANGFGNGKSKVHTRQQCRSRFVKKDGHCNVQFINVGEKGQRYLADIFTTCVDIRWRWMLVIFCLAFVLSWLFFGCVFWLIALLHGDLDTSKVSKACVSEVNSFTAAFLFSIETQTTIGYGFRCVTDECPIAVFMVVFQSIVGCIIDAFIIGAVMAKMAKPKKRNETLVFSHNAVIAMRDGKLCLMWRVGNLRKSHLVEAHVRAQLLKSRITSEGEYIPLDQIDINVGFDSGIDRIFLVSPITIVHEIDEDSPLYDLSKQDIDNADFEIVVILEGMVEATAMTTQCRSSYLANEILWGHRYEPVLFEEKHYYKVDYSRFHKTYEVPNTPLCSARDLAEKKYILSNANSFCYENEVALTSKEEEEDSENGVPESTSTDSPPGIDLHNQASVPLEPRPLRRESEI
hERG protect: hERG rescue from dofetilide block, primary screen, cell-based, CHO-hERG, FluxOR thallium flux, dofetilide IC70; 310,000 compounds, 0.51% hits; activation (rescue from dofetilide block), less the hit threshold, % at 10 µM; Voltage-gated inwardly rectifying potassium channel KCNH2 (Homo sapiens), Q12809; dofetilide IC70 present;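 active = activation above the mean of controls blocked by dofetilide plus 5 SD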;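 also: thallium influx through hERG after potassium depolarization seen as dye fluorescence rise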
KCNK3 inh: human KCNK3 channel inhibitors, primary screen, CHO cells, FluxOR thallium flux, B-score; Potassium channel subfamily K member 3 (Homo sapiens), O14649; FluxOR fluorescence; active compounds read low; B-score at 10 µM; 340,000 compounds, 0.84% hits; AID 602410, 2012;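 active = B-score under library mean minus 4 SD, starting fluorescence ratio at most library mean plus 5 SD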;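 also: more negative B-score means stronger inhibition of thallium flux through KCNK3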
KCNK9 block conf: KCNK9 potassium channel inhibitors, confirmation, HEK293 cells, thallium flux, duplicate; shares compounds with KCNK9 inh; FluxOR thallium flux fluorescence; inhibition, % at 10 µM; 4,900 compounds, 43% hits;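 active = thallium signal inhibited by more than 5 SD of the compound-free buffer control wells, on both duplicate plates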;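 also: 0% = assay buffer control wells without compound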
Kir21 sel: mouse Kir2.1 channel inhibition, confirmation, selectivity assay for KCNK9 modulator project, cell-based, HEK293, thallium flux | Kir2.1 cells, FluxOR thallium flux fluorescence | 4,900 compounds, 4% hits | inhibition, % at 10 µM | shares compounds with KCNK9 inh;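 active = thallium signal drop more than 5 SD beyond the mean of the no-compound control wells, seen in both duplicate plates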;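 also: signal is fluorescence rise after thallium addition divided by baseline fluorescence; plate controls were assay buffer only for no effect and full block by chlorpromazine control for full effect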
KCNK9 uninduced: thallium flux in non-induced HEK293 cells, confirmation, counter-screen for KCNK9 inhibitor project, cell-based, second counter screen, non-induced KCNK9-HEK293. shares compounds with KCNK9 inh. FluxOR thallium flux. inhibition, % at 10 µM. 4,900 compounds, 40% hits. AID 492997, 2010;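 active = thallium signal drop beyond 5 SD of the untreated control mean, on both duplicate plates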;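 also: plate controls were buffer only IC0 wells for no effect and SID17386958 at its maximal inhibitory level for full effect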
* = called active by the depositor; i = inactive; x = not tested or not shown. This is a sample that favours compounds with a hit; in the whole collection about 3.7% have one here.

SMILES	KCNQ1 inh	KCNQ1 act	KCNK9 inh	Kir21 block	hERG protect	KCNK3 inh	KCNK9 block conf	Kir21 sel	KCNK9 uninduced
COc1cc(C(=O)OC(C)C(=O)NC(=O)NC2CCCCC2)ccc1OC(F)F (configuration not stated)	x	x	x	x	x	i	x	x	x
COc1ccccc1OCCOCCOc1ccc(C)cc1Br	i	i	i	-1.28	-4.9	i	i	i	i
COC(=O)/C(=C\c1ccc2c(c1)c1ccccc1n2C)NC(=O)c1ccccc1	i	i	-9.6*	-0.38	-8.7	i	35.5%*	i	i
CCOC(=O)C1(CCOc2ccccc2)CCN(Cc2ccncc2)CC1	i	i	i	-0.04	-8.7	i	x	x	x
Cc1ccc(-c2nnc(CSc3nc(C(C)C)nc4sc(C)c(C)c34)o2)cc1	i	i	i	2.32	-12.3	i	i	i	i
Cc1ccc(SC[C@H](C)CN2CC[C@H](C)CCC2=O)cc1	i	i	i	-4.68*	-7.5	i	i	i	i
C=CCN1c2ccccc2[C@]23C[C@@H](C(=O)OC)N(C(=O)NCCC)C2=NC(C(=O)OC)=C(C(=O)OC)[C@H]13	i	i	-9.28*	0.85	-3.1	i	32.5%*	i	29.5%*
Cc1ccc(C)c(OCC(=O)Nc2ccc(C(=O)O)cc2NC(=O)COc2cc(C)ccc2C)c1	i	i	i	-0.37	-18.8	i	i	i	i
Cc1ccc(/C=N/NC(=O)c2ccccc2OCc2cccc(Br)c2)o1	i	i	-10.4*	-1.33	-11.2	i	30.5%*	i	i
CCc1ccc(OCCNC(=O)c2ccccc2SCc2ccccc2)cc1	7*	i	i	1.3	-7.2	i	i	i	37.0%*
CC(=O)c1ccc(OC(=O)CCN2c3ccccc3Sc3ccccc32)cc1	i	i	-11.7*	1.17	-7.2	i	74.5%*	i	27.5%*
CCCN1Cc2cccc(C(=O)Nc3ccc(C)cc3)c2C1=O	i	i	i	-2	-11.2	i	x	x	x
CCCCN(CC(O)COc1cccc(C)c1)CC(O)COc1cccc(C)c1 (configuration not stated)	i	i	i	-2.95	-18.3	i	i	i	41.5%*
O=C(NC1CCCC1)C(c1ccccn1)N(C(=O)c1csnn1)c1ccccc1F (configuration not stated)	i	i	i	0.39	-2.4	i	x	x	x
COC(=O)CN1C(c2cccc(Cl)c2)=Nc2ccc(Cl)cc2C1c1ccccc1 (configuration not stated)	i	i	-16.3*	-0.21	-6.1	i	58.0%*	i	47.0%*
O=c1cc(N2CCCCC2)c(-c2ccccc2)nn1Cc1ccc(Cl)cc1Cl	9*	i	-20.8*	2.48	-7.0	i	80.0%*	i	45.5%*
CC(C)(C)c1ccc(OCCC(=O)NCCc2ccc(S(N)(=O)=O)cc2)cc1	i	i	i	0.01	-1.8	i	x	x	x
CC(NC(=O)CCCCCCN1C(=O)c2ccccc2C1=O)c1ccc2c(c1)CCCC2 (configuration not stated)	i	i	i	0.43	-3.6	i	i	i	i
COc1ccc(NC(=O)c2ccc3c(c2)CCN3S(=O)(=O)c2ccccc2)cc1	i	i	i	-1.3	-4.3	i	x	x	x
O=C(c1ccc2ccccc2c1)C1CCCN(C(=O)c2cccnc2)C1 (configuration not stated)	i	i	i	1.95	-1.0	i	x	x	x
O=C(NCc1ccc2c(c1)OCO2)c1c(-c2ccccc2)sc2ccccc12	x	x	x	x	x	i	x	x	x
Cc1cccc(C)c1-n1nnnc1SCSc1nnnn1-c1c(C)cccc1C	i	i	-12.9*	1.58	-7.8	i	i	i	35.0%*
Cc1ccc(CSc2nc3ccccc3c(=O)[nH]2)cc1	i	i	-9*	-1.94	-12.7	i	i	i	29.0%*
Cc1ccc(N2C(=O)N(CC(=O)Nc3ccc(C)cc3C)C(=O)C2C)cc1 (configuration not stated)	i	i	i	-2.25	-7.8	i	x	x	x
CC1CCCCN1C(=O)CSc1nc2cc3c(cc2c(=O)n1Cc1ccc2c(c1)OCO2)OCO3 (configuration not stated)	i	i	i	-0.42	-17.8	i	i	i	23.5%*
SMILES	KCNQ1 inh	KCNQ1 act	KCNK9 inh	Kir21 block	hERG protect	KCNK3 inh	KCNK9 block conf	Kir21 sel	KCNK9 uninduced
O=C(NC1CC1)c1cccc(NC(=O)c2cnn(-c3ccccc3)n2)c1	x	x	x	x	x	i	x	x	x
CCOc1ccc(CC(=O)NNC(=S)NC)cc1Br	i	i	i	0.5	-4.1	i	x	x	x
Cc1ccc(NC(=O)CSc2ccccc2)cc1S(=O)(=O)N1CCCCC1	x	x	x	x	x	i	x	x	x
Cc1cc(SCC(=O)c2ccc3c(c2)OCO3)nc2ccccc12	i	i	i	-3.28	-12.6	i	x	x	x
O=c1[nH]c(-c2ccccc2)nc(-c2ccccc2)c1Cl	i	i	i	1.09	-8.8	i	x	x	x
Cc1ccc(Nc2nc(-c3cccnc3)nc3ccccc23)cc1	i	i	i	0.28	-2.7	i	x	x	x
CCOc1ccccc1NC(=O)c1cccc(NC(=O)c2ccco2)c1	i	i	-9.38*	0.06	-3.1	-9.89*	45.0%*	i	i
Cc1nc(S/C(=C/c2ccc(-c3cc(Cl)ccc3C)o2)C(=O)O)n[nH]1	8*	i	i	-1	-10.5	i	i	i	35.5%*
CC1=NNC(=O)/C1=C\c1cn(-c2ccccc2)nc1-c1cccs1	i	i	i	1	-6.2	i	i	i	i
CCOc1ccc(NC(=O)CN(C)C(=O)C2CC(=O)N(Cc3ccco3)C2)cc1OCC (configuration not stated)	x	x	x	x	x	i	x	x	x
O=C(CCC(=O)N(CC(=O)NC1CCCC1)c1ccccc1F)Nc1nccs1	i	i	i	1.68	-5.4	i	x	x	x
